Screening data: PubChem, The Scripps Research Institute Molecular Screening Center
In the library only some 2% were active in any assay of this set; here they are far more common.
LEDGF integ inh – blocks HIV-1 LEDGF/p75-dependent DNA integration; TR-FRET IN-LEDGF/p75 DNA integration, Eu/Cy5; inhibition, % at 3.7 µM; 0.64% of 370,000 active;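 active = inhibition above the screen-wide mean plus 3 SD, cut at about 13% in these data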;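 also: signal is the Cy5 over europium emission ratio at 671 and 618 nm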
TDP2 absorb – blocks human TDP2 phosphodiesterase activity. 0.34% of 370,000 active. inhibition, % at 12.8 µM. AID 720702. recombinant TDP2, T5PNP hydrolysis, p-nitrophenol absorbance 415 nm. O95551;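 active = inhibition above the mean of all tested compounds plus 3 SD, set per campaign, cut at about 25% in these data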
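Test system: Human TDP2 enzyme | Reagent: 5 mM T5PNP | Compound dosing: 12.8 µM single point, 1% DMSO | Incubation: Enzyme reaction with compound for 2 h at 37 °C | Technique: p-Nitrophenol epi absorbance | Read-out: % inhibition relative to enzyme-containing and enzyme-free wells | Benchmarks: High control without enzyme, low control DMSO plus TDP2 | Replicates: Singlicate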
MBD2 inh – blocks human MBD2 binding to methylated DNA; inhibition, % at 4.4 µM; TR-FRET, MBD2 binding to methylated oligonucleotide; AID 686964; 0.31% of 370,000 active; Q9UBB5; in the data active = inhibition above about 13%
Target sequence (Q9UBB5 whole entry, looked up): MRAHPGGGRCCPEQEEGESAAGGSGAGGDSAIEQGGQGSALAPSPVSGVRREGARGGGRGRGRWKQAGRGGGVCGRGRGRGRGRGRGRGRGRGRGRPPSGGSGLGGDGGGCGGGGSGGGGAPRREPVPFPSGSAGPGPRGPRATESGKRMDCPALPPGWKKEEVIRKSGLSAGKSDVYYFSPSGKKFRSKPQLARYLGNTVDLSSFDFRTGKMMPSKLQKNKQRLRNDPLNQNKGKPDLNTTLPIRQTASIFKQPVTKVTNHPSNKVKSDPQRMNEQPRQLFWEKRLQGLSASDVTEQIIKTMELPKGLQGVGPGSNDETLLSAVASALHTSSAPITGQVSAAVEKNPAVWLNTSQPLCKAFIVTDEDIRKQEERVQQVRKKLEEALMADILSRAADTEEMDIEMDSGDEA
ARFGAP1 inh – inhibits rat ARF GTPase activating protein 1. Arfgap1-stimulated ARF1 GTP hydrolysis, GDP FP detection. inhibition, % at 16.5 µM. 0.26% of 360,000 active;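 active = inhibition above a per-plate limit, mean inhibition of low control wells plus 3 SD, cut at about 25% in these data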
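System: truncated rat Arfgap1 GAP domain / Medium: HEPES-based buffer, pH 7.5 / Also added: N-terminally truncated human ARF1-GTP substrate / Incubation: enzyme reaction 120 min at 25 °C after 20 min preincubation / Measured by: FP of antibody-bound GDP Alexa 633 tracer, ex 620/em 688 nm / Replicates: singlicate, each compound tested once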
ASAP1 inh – inhibitors of human ASAP1 ArfGAP activity; inhibition, % at 16.5 µM; ASAP1-stimulated ARF1 GTP hydrolysis, GDP FP detection; 0.19% of 360,000 active; AID 624377; in the data active = inhibition above about 25%
UHRF1 binding – UHRF1 methyl-DNA binding inhibition | 0.75% of 370,000 active | inhibition, % at 4.4 µM | UHRF1 binding to methylated oligo, TR-FRET | AID 687016 | Q96T88; in the data active = inhibition above about 21%;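 also: UHRF1 SRA domain binding a hemimethylated CpG hairpin DNA probe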
Numbers stand for hits; 0 = inactive; - = no result given.

SMILES	LEDGF integ inh	TDP2 absorb	MBD2 inh	ARFGAP1 inh	ASAP1 inh	UHRF1 binding
O=C(NCCCN1CCCC1)c1ccc2c(c1)N(Cc1ccccc1F)C(=O)c1ccccc1S2=O (centres undefined)	0	0	0	0	0	0
CCCCCn1nnnc1C1(C)CCCC(=O)N1Cc1ccco1 (centres undefined)	0	0	0	-	-	0
O=C(c1ccco1)[C@@H]1[C@@H]2C(=O)N(c3ccccc3)C(=O)[C@@H]2C2c3ccccc3C=CN21 (some centres undefined)	0	43.1	0	0	34.1	0
CC(C)(C)CCNc1nc(-c2ccccn2)nnc1-c1ccccc1	0	0	0	-	-	0
CC(C)NC(=O)N(C)C[C@H]1OCCCC[C@H](C)Oc2ccc(NS(=O)(=O)c3ccccc3)cc2C(=O)N([C@H](C)CO)C[C@H]1C	0	0	0	0	0	22
COc1cc(C(C)=O)ccc1OCc1cn(CC(=O)c2ccc(O)cc2)nn1	0	0	0	0	0	21
Cc1ccc(O)c(-c2[nH]ncc2C(=O)c2ccc(Cl)cc2)c1	0	0	0	0	0	0
CCc1ccc2[nH]c3nc(N/N=C/c4cccc(O)c4)nnc3c2c1	0	0	0	0	0	43
CCC[C@H]1[C@@H](NC(=O)c2ccc(N(C)C)cc2)CC[C@@]23CCCN2C(=O)CCC[C@@H]13	0	0	0	-	-	0
N=c1n(CC(=O)c2cccs2)c2ccccc2n1Cc1ccccc1	0	0	0	0	0	25
C[C@H]1CN([C@@H](C)CO)S(=O)(=O)c2ccc(C#Cc3cccnc3)cc2O[C@@H]1CN(C)C(=O)Nc1ccc2c(c1)OCO2	0	0	0	0	0	22
O=C1[C@H]2[C@@H](c3ccccc3)N[C@]3(CCCN(Cc4ccc(F)cc4)C3=O)[C@H]2C(=O)N1Cc1ccccc1	0	0	0	0	0	23
Nc1ccc2c(O)cc(S(=O)(=O)O)cc2c1	40	0	0	0	0	21
C=CCN1C(=O)[C@H](CC(=O)NCCC(C)C)[C@@]2(C(=O)OCC)CCCC=C12	0	0	0	-	-	0
CCNC(=S)Nc1ccc(C)c(Cl)c1	0	0	0	0	0	25
CC(=O)N=c1c(C#N)cc2c(=O)n3cccc(C)c3nc2n1Cc1ccco1	0	0	0	0	0	0
C/C(=N\NC(=O)c1ccccc1C)c1ccc(NC(=O)c2cccs2)cc1	0	0	0	0	0	39
COC(=O)C1CN(Cc2ccccc2)CCS(=O)(=O)N1Cc1ccc(F)cc1 (centres undefined)	0	0	0	-	-	0
COC(=O)[C@H](C(C)C)N1Cc2nnn(CC3CCCCC3)c2-c2ccccc2S1(=O)=O	0	0	0	-	-	0
O=C(Cn1cc(COc2ccc(Br)cc2[N+](=O)[O-])nn1)c1ccc(O)cc1	0	0	0	0	0	24
CC(C)[C@H]1Cn2nncc2Cn2c3ccccc3c(=O)n21	0	0	0	-	-	0
CCCCCCNC(=O)C1CSCCS(=O)(=O)N1Cc1ccc(C)cc1 (centres undefined)	0	0	0	-	-	0
CC(=O)N(c1ccccc1)c1nc(/C=C/C(=O)Nc2c(C)cc(C)cc2C)cs1	0	0	0	0	0	98.9
CSC1=N/C(=C\c2ccc(C)s2)C(=O)S1	0	0	0	0	0	0
CCN(CC)C(=O)CC[C@@H]1CC[C@]2(CCCN(C(=O)C(C)(C)C)C2)O1	0	0	0	-	-	0
SMILES	LEDGF integ inh	TDP2 absorb	MBD2 inh	ARFGAP1 inh	ASAP1 inh	UHRF1 binding
Cc1ccc2nc(SCC(=O)Nc3ccc(Br)cc3)nc(=O)n2c1	0	0	0	0	0	0
O=C(CCN1C(=O)c2cccc3cccc(c23)C1=O)NCc1cccnc1	0	0	0	0	0	24.9
CC(C)(C)c1ccc(S(=O)(=O)N2CCC(C(=O)NCCC3=CCCCC3)CC2)cc1	0	0	0	-	-	0
Cc1c(NC(=O)/C(C#N)=C/c2ccc(-c3ccc(Cl)cc3)o2)c(=O)n(-c2ccccc2)n1C	0	0	0	0	0	22
Cc1cnc(C(=O)OCC(=O)N2C(C)CCCC2C)cn1 (centres undefined)	0	0	0	0	0	24
CC(OC(=O)Cn1[nH]c(=O)c2ccccc2c1=O)C(=O)Nc1cccc(Cl)c1 (centres undefined)	0	0	0	0	0	0
